Data from ChEMBL document CHEMBL4387752, “Identification of substituted benzothiazole sulfones as potent and selective inhibitors of endothelial lipase” (Bioorg Med Chem Lett, 2019).

Key:
[1] = target: T1, Hepatic triacylglycerol lipase (Homo sapiens, UniProt P11150); experiment: Inhibition of human hepatic lipase expressed in African green monkey COS7 cells using PED-A1 as substrate incubated for 20 mins and measured every 20 secs for 10 mins by FRET assay; assay type: cell-based
T1 sequence (P11150 whole entry): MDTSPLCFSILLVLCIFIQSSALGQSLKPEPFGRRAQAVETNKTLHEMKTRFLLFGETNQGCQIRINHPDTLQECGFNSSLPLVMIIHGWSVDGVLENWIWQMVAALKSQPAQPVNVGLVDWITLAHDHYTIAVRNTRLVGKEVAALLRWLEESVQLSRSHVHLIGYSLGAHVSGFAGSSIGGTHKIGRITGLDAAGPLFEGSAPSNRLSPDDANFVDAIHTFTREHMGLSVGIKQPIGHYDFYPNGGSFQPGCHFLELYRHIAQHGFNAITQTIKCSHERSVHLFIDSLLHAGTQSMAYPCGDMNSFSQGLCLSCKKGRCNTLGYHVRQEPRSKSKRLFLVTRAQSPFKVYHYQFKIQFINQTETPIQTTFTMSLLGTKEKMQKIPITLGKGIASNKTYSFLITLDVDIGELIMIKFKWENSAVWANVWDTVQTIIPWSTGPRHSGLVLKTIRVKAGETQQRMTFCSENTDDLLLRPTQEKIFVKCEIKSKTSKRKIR
How it was run: (§1)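 IC50s were calculated from mean inhibition values of duplicate determinations.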

[2] = target: T2, Endothelial lipase (Homo sapiens, UniProt Q9Y5X9); experiment: Inhibition of human endothelial lipase derived from human HT1080 cell conditioned media using PED-A1 as substrate incubated for 20 mins and measured every 20 secs for 10 mins by FRET assay; how it was run: as §1
T2 sequence (Q9Y5X9 whole entry): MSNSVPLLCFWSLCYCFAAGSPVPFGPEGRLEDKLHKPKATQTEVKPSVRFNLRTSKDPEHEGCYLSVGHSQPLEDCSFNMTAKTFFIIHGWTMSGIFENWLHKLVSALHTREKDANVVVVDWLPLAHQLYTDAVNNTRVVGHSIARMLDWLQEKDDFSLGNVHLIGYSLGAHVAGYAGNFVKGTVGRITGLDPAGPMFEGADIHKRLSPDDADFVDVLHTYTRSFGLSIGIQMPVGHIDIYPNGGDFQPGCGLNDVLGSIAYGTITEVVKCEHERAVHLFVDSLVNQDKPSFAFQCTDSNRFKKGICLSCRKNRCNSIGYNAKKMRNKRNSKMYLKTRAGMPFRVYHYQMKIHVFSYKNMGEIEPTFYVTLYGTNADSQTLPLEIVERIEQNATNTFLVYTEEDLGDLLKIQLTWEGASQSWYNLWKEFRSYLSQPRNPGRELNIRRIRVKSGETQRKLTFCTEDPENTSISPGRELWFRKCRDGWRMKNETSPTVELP

[3] = Plasma concentration in Balb/c mouse at 10 mg/kg, po measured after 24 hrs; assay type: ADME, organism-based
How it was run: (§2)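 Oral PK in fasted male balb/c mice. Dosing vehicle was ethanol/PEG 400/water (10:60:30).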

[4] = Permeability of compound at pH 5.5 by PAMPA; assay type: ADME; settings: read-out: permeability
How it was run: (§3)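 Permeability was measured by parallel artificial membrane permeability assay (PAMPA) at pH 5.5 and pH 7.4. Values are reported in nm/s.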

[5] = Metabolic stability in Balb/c mouse liver microsomes assessed as parent compound remaining at 0.5 uM measured after 10 mins; assay type: ADME, Microsome; settings: read-out: Stability
How it was run: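 Test compound at 0.5 μM was incubated for 10 min with mouse liver microsomes. The read-out is the percentage of parent remaining.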

[6] = Tmax in Balb/c mouse at 10 mg/kg, po; assay type: ADME, organism-based; settings: in vivo; how it was run: as §2
[7] = target: T3, Endothelial lipase (Mus musculus, UniProt Q9WVG5); experiment: Inhibition of mouse endothelial lipase expressed in HEK293F cells using D31-POPC-HDL as substrate incubated for 2 hrs in presence of mouse plasma by LC/MS analysis
T3 sequence (Q9WVG5 whole entry): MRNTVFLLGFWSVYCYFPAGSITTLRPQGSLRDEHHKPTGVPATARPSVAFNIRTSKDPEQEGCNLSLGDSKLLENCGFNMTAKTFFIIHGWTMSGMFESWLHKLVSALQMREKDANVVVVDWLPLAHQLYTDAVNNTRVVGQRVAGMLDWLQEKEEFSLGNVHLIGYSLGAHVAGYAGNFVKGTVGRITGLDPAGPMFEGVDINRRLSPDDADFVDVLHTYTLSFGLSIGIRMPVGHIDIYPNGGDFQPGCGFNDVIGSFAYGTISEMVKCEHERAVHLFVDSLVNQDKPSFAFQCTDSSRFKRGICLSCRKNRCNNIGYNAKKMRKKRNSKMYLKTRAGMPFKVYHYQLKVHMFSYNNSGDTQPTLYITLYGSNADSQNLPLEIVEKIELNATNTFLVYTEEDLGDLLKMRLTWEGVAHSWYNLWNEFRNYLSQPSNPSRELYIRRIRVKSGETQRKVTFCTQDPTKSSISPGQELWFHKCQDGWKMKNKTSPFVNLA
How it was run: (§4)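 IC50 values were derived from the means of duplicate inhibition measurements.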

[8] = Cmax in Balb/c mouse at 10 mg/kg, po; assay type: ADME, organism-based; set-up: dose 10 mg/kg, route oral; settings: in vivo; how it was run: as §2
[9] = Plasma concentration in Balb/c mouse at 10 mg/kg, po measured after 7 hrs; assay type: ADME, organism-based; how it was run: as §2
[10] = Total AUC in Balb/c mouse at 10 mg/kg, po measured after 24 hrs; assay type: ADME, organism-based; set-up: dose 10 mg/kg, time AUCmax, route oral; settings: in vivo; how it was run: as §2
[11] = Permeability of compound at pH 7.4 by PAMPA; assay type: ADME; settings: read-out: permeability; how it was run: as §3
[12] = organism: Homo sapiens; experiment: Selectivity index, ratio of IC50 for inhibition of human hepatic lipase expressed in African green monkey COS7 cells to IC50 for inhibition of human endothelial lipase derived from human HT1080 cell conditioned media; assay type: cell-based
[13] = target: T2, Endothelial lipase; experiment: Inhibition of human endothelial lipase using D31-POPC-HDL as substrate incubated for 2 hrs in presence of human serum by LC/MS analysis; how it was run: as §4

Compound | IC50 [1] [nM] | IC50 [2] [nM] | concentration at 24 h [3] [nM] | Papp [4] [×10⁻⁶ cm/s] | remaining at 10 min, 0.5 µM [5] [%] | Tmax [6] [h] | IC50 [7] [nM] | Cmax [8] [nM] | concentration at 7 h [9] [nM] | AUC at 24 h [10] [µM·h] | Papp [11] [×10⁻⁶ cm/s] | IC50 [13] [nM] | Ratio IC50 [12]
CS(=O)(=O)C(C(=O)NCCS(N)(=O)=O)c1nc2ccc(-c3ccc(C(=O)N4CCOCC4)cc3)cc2s1 (stereo not given) | 280 | 10 | 5 | 1.2 | 100 | 2.6 | 320 | 36 | 8 | 0.16 | 1.3 |  | 
O=C(CNC(=O)C(c1nc2ccc(-c3ccc(F)nc3)cc2s1)S(=O)(=O)CCC(F)(F)F)NC1CC1 (stereo not given) | 79 |  |  |  |  |  | 600 |  |  |  |  | 660 | 2.7
CS(=O)(=O)C(C(=O)NCCS(N)(=O)=O)c1nc2ccc(-c3ccc(F)nc3)cc2s1 (stereo not given) | 4400 | 5 |  | 1.7 | 96 |  | 200 | 30 | 1 | 0.05 | 7.8 |  | 

The next lines start with results.

IC50 [1] [nM] | IC50 [2] [nM] | concentration at 24 h [3] [nM] | Papp [4] [×10⁻⁶ cm/s] | remaining at 10 min, 0.5 µM [5] [%] | Tmax [6] [h] | IC50 [7] [nM] | Cmax [8] [nM] | concentration at 7 h [9] [nM] | AUC at 24 h [10] [µM·h] | Papp [11] [×10⁻⁶ cm/s] | IC50 [13] [nM] | Compound | Ratio IC50 [12]
47 |  |  |  |  |  |  |  |  |  |  |  | CS(=O)(=O)C(C(=O)NCC(=O)NC1CC1)c1nc2ccc(-c3ccccc3)cc2s1 (stereo not given) | 
7 | 25 |  |  |  |  | 94 |  |  |  |  | 65 | O=C(CNC(=O)C(c1nc2ccc(-c3ccc(F)nc3)cc2s1)S(=O)(=O)Cc1ccccc1)NC1CC1 (stereo not given) | 0.3
